Source: ChEMBL document CHEMBL1764971, “7-azabicyclo[2.2.1]heptane as a structural motif to block mutagenicity of nitrosamines” (Bioorg Med Chem, 2011)

Columns and labels:
Salmonella typhimurium [1] = experiment: Mutagenic activity in Salmonella Typhimurium TA98 assessed as number of revertants after 44 hrs by Ames test; assay type: toxicity, organism-based; details: salmonella enterica subsp. enterica serovar typhimurium
In short: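 Pre-incubation Ames method without metabolic activation. Compound at 0.03, 0.06, 0.13, 0.25 or 0.5 mg in DMSO, mixed with 0.5 mL 0.1 M sodium phosphate buffer (pH 7.4) and 0.1 mL tester-strain culture. Shaken 30 min at 37 °C, then plated in top agar on minimal-glucose agar. Colonies counted after 44 h at 37 °C. Duplicate plates, at least two experiments; mean of duplicates.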

Salmonella typhimurium [2] = experiment: Mutagenic activity in Salmonella Typhimurium TA98 assessed as number of revertants after 44 hrs by Ames test in presence of rat liver S9 fraction; assay type: toxicity, organism-based; details: salmonella enterica subsp. enterica serovar typhimurium, s9, 44 h
In short: (§1)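 Pre-incubation Ames method. Compound at 0.03, 0.06, 0.13, 0.25 or 0.5 mg in DMSO, mixed with 0.5 mL rat liver S9 mix (P450s plus NADPH-regenerating system) and 0.1 mL tester-strain culture. Shaken 30 min at 37 °C, then top agar added and poured onto minimal-glucose agar. Revertant colonies counted after 44 h at 37 °C. Duplicate plates, experiments repeated at least twice; mean of duplicates.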

Salmonella typhimurium [3] = experiment: Mutagenic activity in Salmonella Typhimurium TA100 assessed as number of revertants after 44 hrs by Ames test in presence of rat liver S9 fraction; assay type: toxicity, organism-based; details: salmonella enterica subsp. enterica serovar typhimurium, s9, 44 h; in short: as §1
Salmonella typhimurium [4] = experiment: Cytotoxicity against Salmonella Typhimurium TA98 in presence of rat liver S9 fraction; assay type: organism-based; details: salmonella enterica subsp. enterica serovar typhimurium
Salmonella typhimurium [5] = experiment: Cytotoxicity against Salmonella Typhimurium TA98; assay type: organism-based; details: salmonella enterica subsp. enterica serovar typhimurium

Question: For O=NN1C2CC(O)C1c1ccc([N+](=O)[O-])cc12 (stereo unspecified), which Activity (Salmonella typhimurium [1]) is on record?
Answer: Toxic

Question: What about the Activity (Salmonella typhimurium [2]) of the same molecule?
Answer: Toxic

Question: What about the Activity (Salmonella typhimurium [3]) of the same molecule?
Answer: Toxic

Question: For CCOC(=O)CCN1C(=O)C2C(C1=O)C1c3ccccc3C2N1N=O (stereo unspecified), which Activity (Salmonella typhimurium [1]) is on record?
Answer: Non-toxic

Question: What about the Activity (Salmonella typhimurium [2]) of the same molecule?
Answer: Non-toxic

Question: And the Activity (Salmonella typhimurium [3])?
Answer: Non-toxic

Question: Which results are given for O=NN1C2CCC1CC2?
Answer: Activity (Salmonella typhimurium [1]): Non-toxic; Activity (Salmonella typhimurium [2]): Non-toxic; Activity (Salmonella typhimurium [3]): Non-toxic

Question: For O=NN1C2CCC1c1cc([N+](=O)[O-])ccc12 (stereo unspecified), which Activity (Salmonella typhimurium [1]) is on record?
Answer: Non-toxic

Question: What about the Activity (Salmonella typhimurium [2]) of the same molecule?
Answer: Non-toxic

Question: And the Activity (Salmonella typhimurium [3])?
Answer: Non-toxic

Question: For O=NN1C2CC(O)C1c1ccccc12 (stereo unspecified), which Activity (Salmonella typhimurium [1]) is on record?
Answer: Non-toxic

Question: What about the Activity (Salmonella typhimurium [2]) of the same molecule?
Answer: Non-toxic

Question: What about the Activity (Salmonella typhimurium [3]) of the same molecule?
Answer: Non-toxic

Question: How did the Activity (Salmonella typhimurium [1]) turn out when O=NN1C2c3ccccc3C1C1C(=O)N(c3ccccc3)C(=O)C12 (stereo unspecified) was run?
Answer: Non-toxic

Question: What about the Activity (Salmonella typhimurium [4]) of the same molecule?
Answer: Non-toxic

Question: What about the Activity (Salmonella typhimurium [2]) of the same molecule?
Answer: Non-toxic

Question: And the Activity (Salmonella typhimurium [3])?
Answer: Non-toxic

Question: And the Activity (Salmonella typhimurium [5])?
Answer: Toxic

Question: CN1C(=O)[C@@H]2C3c4ccccc4C([C@@H]2C1=O)N3N=O was tested. Which Activity (Salmonella typhimurium [1]) did it give?
Answer: Non-toxic

Question: And the Activity (Salmonella typhimurium [2])?
Answer: Non-toxic

Question: And the Activity (Salmonella typhimurium [3])?
Answer: Non-toxic

Question: Which Activity (Salmonella typhimurium [1]) does the source give for O=NN1C2C=CC1c1cc([N+](=O)[O-])ccc12 (stereo unspecified) here?
Answer: Toxic

Question: And the Activity (Salmonella typhimurium [2])?
Answer: Toxic

Question: And the Activity (Salmonella typhimurium [3])?
Answer: Toxic

Question: How did the Activity (Salmonella typhimurium [1]) turn out when COC(=O)C1CC2c3ccccc3C1N2N=O (stereo unspecified) was run?
Answer: Non-toxic

Question: And the Activity (Salmonella typhimurium [2])?
Answer: Non-toxic

Question: And the Activity (Salmonella typhimurium [3])?
Answer: Non-toxic

Question: How did the Activity (Salmonella typhimurium [1]) turn out when O=NN1C2c3ccccc3C1C(C(F)(F)F)C2C(F)(F)F (stereo unspecified) was run?
Answer: Non-toxic

Question: And the Activity (Salmonella typhimurium [2])?
Answer: Non-toxic

Question: What about the Activity (Salmonella typhimurium [3]) of the same molecule?
Answer: Non-toxic

Question: How did the Activity (Salmonella typhimurium [1]) turn out when O=NN1C2CCC1c1ccccc12 was run?
Answer: Non-toxic

Question: What about the Activity (Salmonella typhimurium [2]) of the same molecule?
Answer: Non-toxic

Question: What about the Activity (Salmonella typhimurium [3]) of the same molecule?
Answer: Non-toxic

Question: With O=NN1CCCC1 as the molecule, how does the Activity (Salmonella typhimurium [1]) read?
Answer: Non-toxic

Question: And the Activity (Salmonella typhimurium [2])?
Answer: Toxic

Question: What about the Activity (Salmonella typhimurium [3]) of the same molecule?
Answer: Toxic

Question: For COc1cc2c(cc1OC)C1CCC2N1N=O, which Activity (Salmonella typhimurium [1]) is on record?
Answer: Toxic

Question: And the Activity (Salmonella typhimurium [2])?
Answer: Toxic

Question: What about the Activity (Salmonella typhimurium [3]) of the same molecule?
Answer: Toxic

Question: What does the source list for COC(=O)C1C(C(=O)OC)C2c3ccccc3C1N2N=O (stereo unspecified)?
Answer: Activity (Salmonella typhimurium [1]): Non-toxic; Activity (Salmonella typhimurium [2]): Non-toxic; Activity (Salmonella typhimurium [3]): Non-toxic

Question: Which results are given for COC(=O)C1CC2(COCc3ccccc3)CCC1N2N=O (stereo unspecified)?
Answer: Activity (Salmonella typhimurium [1]): Non-toxic; Activity (Salmonella typhimurium [2]): Non-toxic; Activity (Salmonella typhimurium [3]): Non-toxic

Question: With O=NN1Cc2ccccc2C1 as the molecule, how does the Activity (Salmonella typhimurium [1]) read?
Answer: Non-toxic

Question: What about the Activity (Salmonella typhimurium [2]) of the same molecule?
Answer: Toxic

Question: And the Activity (Salmonella typhimurium [3])?
Answer: Toxic

Question: With COCC12CCC(C(C(=O)OC)C1)N2N=O (stereo unspecified) as the molecule, how does the Activity (Salmonella typhimurium [1]) read?
Answer: Non-toxic

Question: And the Activity (Salmonella typhimurium [2])?
Answer: Non-toxic

Question: And the Activity (Salmonella typhimurium [3])?
Answer: Non-toxic

Question: Which results are given for COC(=O)C1C(C(=O)OC)C2CCC1N2N=O (stereo unspecified)?
Answer: Activity (Salmonella typhimurium [1]): Non-toxic; Activity (Salmonella typhimurium [2]): Non-toxic; Activity (Salmonella typhimurium [3]): Non-toxic
